Each block holds one compound with its values, some of them ahead of it. Calls of active or inactive are those of the source. The rule behind the calls is not given here.
Columns and labels:
Plasmodium chabaudi [1] = experiment: Antimalarial activity against Plasmodium chabaudi infected in Balb/c mouse assessed as parastemia at 10 mg/kg, ip administered as single dose measured 4 day postinoculation (reference value: 4.6 +/- 0.5 %); format: functional
Plasmodium falciparum = experiment: Antiplasmodium activity against Plasmodium falciparum W2 by flow cytometry; format: functional, organism-based
Method in brief: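 Activity against P. falciparum, reported as EC50, the mean of three or six separate determinations.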

[2] = Stability in human plasma after 240 mins by LC/MS analysis; format: ADME, cell-free; conditions: read-out: Stability
Method in brief: (§1)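 Compounds were incubated at 37 °C in human plasma or whole blood for 240 min (120 min in some plasma cases). The value is the percent of parent remaining.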

[3] = Stability in human blood after 240 mins by LC/MS analysis; format: ADME; conditions: whole blood, read-out: Stability; method in brief: as §1
[4] = Ratio of drug level in human blood to plasma; format: ADME, cell-free; conditions: whole blood and plasma
Plasmodium berghei [5] = experiment: Antimalarial activity against Plasmodium berghei infected in Swiss-Webster mouse assessed as decrease in parasitemia at 10 mg/kg qd for 4 days administered via oral gavage; format: functional, organism-based
Method in brief: (§2)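 Female Swiss-Webster mice (n = 5 per arm) inoculated with 10^6 P. berghei parasites. Compound or vehicle given by oral gavage once daily for 4 days, starting on the day of inoculation. Parasitemia, morbidity and mortality recorded daily over 28 days; mice euthanized as required by study protocol.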

Plasmodium berghei [6] = experiment: Antimalarial activity against Plasmodium berghei infected in Swiss-Webster mouse assessed as mouse survival upto day 28 at 10 mg/kg qd for 4 days administered via oral gavage; format: functional, organism-based; method in brief: as §2
Plasmodium chabaudi [7] = experiment: Antimalarial activity against Plasmodium chabaudi infected in Balb/c mouse assessed as parastemia at 10 mg/kg, ip administered as single dose measured 7 day postinoculation (reference value: 34 +/- 2.3 %); format: functional
[8] = Tmax in Plasmodium chabaudi infected Balb/c mouse plasma at 10 mg/kg, ip by LC-MS/MS analysis; format: ADME, organism-based
Method in brief: (§3)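 P. chabaudi-infected mice given a single 10 mg/kg i.p. dose. Blood and brain were sampled over 24 h and analysed for drug concentrations. Plasma concentration–time course used; brain levels reported at three time points.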

[9] = Drug level in Plasmodium chabaudi infected Balb/c mouse brain at 10 mg/kg, ip at 24 hrs by LC-MS/MS analysis; format: ADME, organism-based; conditions: read-out: Drug uptake; method in brief: as §3
Plasmodium chabaudi [10] = experiment: Antimalarial activity against Plasmodium chabaudi infected in Balb/c mouse assessed as parastemia at 10 mg/kg, ip measured 13 day postinoculation; format: functional
Plasmodium chabaudi [11] = experiment: Antimalarial activity against Plasmodium chabaudi infected in Balb/c mouse assessed as parastemia at 16.5 mg/kg, ip measured 4 day postinoculation (reference value: 4.6 +/- 0.5 %); format: functional
Method in brief: (§4)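 Mice infected with P. chabaudi received one i.p. dose on day 4 postinoculation. Parasitemia (%) was measured on days 4, 7 and 13 postinoculation and reported as mean ± SEM. Animals in poor health were sacrificed on day 8 as the protocol required.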

Plasmodium chabaudi [12] = experiment: Antimalarial activity against Plasmodium chabaudi infected in Balb/c mouse assessed as parastemia at 8 mg/kg, ip measured 4 day postinoculation (reference value: 4.6 +/- 0.5 %); format: functional; method in brief: as §4
Plasmodium chabaudi [13] = experiment: Antimalarial activity against Plasmodium chabaudi infected in Balb/c mouse assessed as parastemia at 50 mg/kg, ip measured 4 day postinoculation (reference value: 4.6 +/- 0.5 %); format: functional; method in brief: as §4
Plasmodium chabaudi [14] = experiment: Antimalarial activity against Plasmodium chabaudi infected in Balb/c mouse assessed as parastemia at 8 mg/kg, ip measured 7 day postinoculation (reference value: 34 +/- 2.3 %); format: functional; method in brief: as §4
Plasmodium chabaudi [15] = experiment: Antimalarial activity against Plasmodium chabaudi infected in Balb/c mouse assessed as parastemia at 16.5 mg/kg, ip measured 7 day postinoculation (reference value: 34 +/- 2.3 %); format: functional; method in brief: as §4
Plasmodium chabaudi [16] = experiment: Antimalarial activity against Plasmodium chabaudi infected in Balb/c mouse assessed as parastemia at 50 mg/kg, ip measured 7 day postinoculation (reference value: 34 +/- 2.3 %); format: functional; method in brief: as §4
Plasmodium chabaudi [17] = experiment: Antimalarial activity against Plasmodium chabaudi infected in Balb/c mouse assessed as parastemia at 16.5 mg/kg, ip measured 13 day postinoculation; format: functional; method in brief: as §4
Plasmodium chabaudi [18] = experiment: Antimalarial activity against Plasmodium chabaudi infected in Balb/c mouse assessed as parastemia at 50 mg/kg, ip measured 13 day postinoculation; format: functional; method in brief: as §4
Brain = experiment: Prodrug activation in Plasmodium chabaudi infected Balb/c mouse brain assessed as mefloquine level at 50 mg/kg, ip at 24 hrs by LC-MS/MS analysis; format: organism-based; conditions: in vivo
Method in brief: (§5)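 Infected mice (P. chabaudi) each got one i.p. dose of 50 mg/kg of the trioxolane conjugate. Blood and brain were collected over 24 h. Plasma and brain were analysed for intact conjugate and for released mefloquine.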

Plasma [19] = experiment: Prodrug activation in Plasmodium chabaudi infected Balb/c mouse plasma assessed as mefloquine level at 50 mg/kg, ip at 24 hrs by LC-MS/MS analysis; format: organism-based; conditions: in vivo; method in brief: as §5
Plasma [20] = experiment: Prodrug activation in Plasmodium chabaudi infected Balb/c mouse plasma assessed as mefloquine level at 50 mg/kg, ip at 30 mins by LC-MS/MS analysis; format: organism-based; conditions: in vivo, 0.5 h; method in brief: as §5
[21] = Tmax in Plasmodium chabaudi infected Balb/c mouse plasma at 50 mg/kg, ip by LC-MS/MS analysis; format: ADME, organism-based; method in brief: as §5
[22] = Terminal half life in Balb/c mouse at 50 mg/kg, ip by LC-MS/MS analysis; format: ADME, organism-based; conditions: in vivo, read-out: beta t1/2 (converted)
Method in brief: (§6)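 Noncompartmental plasma PK after one i.p. dose of 50 mg/kg in uninfected mice and in P. chabaudi-infected mice. Parameters are terminal t1/2, tmax, Cmax, AUCinf, CL/F, Vz/F, MRTlast and MRTinf. F is the fraction of drug reaching systemic exposure after the i.p. dose.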

[23] = Tmax in Balb/c mouse at 50 mg/kg, ip by LC-MS/MS analysis; format: ADME, organism-based; conditions: in vivo; method in brief: as §6
[24] = Cmax in Balb/c mouse at 50 mg/kg, ip by LC-MS/MS analysis; format: ADME, organism-based; set-up: dose 50 mg/kg, route intraperitoneal; conditions: in vivo; method in brief: as §6
[25] = AUC (infinity) in Balb/c mouse at 50 mg/kg, ip by LC-MS/MS analysis; format: ADME, organism-based; set-up: dose 50 mg/kg, time infinity, route intraperitoneal; conditions: in vivo; method in brief: as §6
[26] = Apparent oral clearance in Balb/c mouse at 50 mg/kg, ip by LC-MS/MS analysis; format: ADME, organism-based; conditions: in vivo; method in brief: as §6
[27] = Apparent volume of distribution during terminal phase in Balb/c mouse at 50 mg/kg, ip by LC-MS/MS analysis; format: ADME, organism-based; conditions: in vivo, read-out: Vz/F; method in brief: as §6
[28] = Mean residence time (last) in Balb/c mouse at 50 mg/kg, ip by LC-MS/MS analysis; format: ADME, organism-based; conditions: in vivo; method in brief: as §6
[29] = Mean residence time (infinity) in Balb/c mouse at 50 mg/kg, ip by LC-MS/MS analysis; format: ADME, organism-based; conditions: in vivo; method in brief: as §6
[30] = Terminal half life in Plasmodium chabaudi infected Balb/c mouse at 50 mg/kg, ip by LC-MS/MS analysis; format: ADME, organism-based; conditions: in vivo, read-out: beta t1/2 (converted); method in brief: as §6
[31] = Tmax in Plasmodium chabaudi infected Balb/c mouse at 50 mg/kg, ip by LC-MS/MS analysis; format: ADME, organism-based; conditions: in vivo; method in brief: as §6
[32] = Cmax in Plasmodium chabaudi infected Balb/c mouse at 50 mg/kg, ip by LC-MS/MS analysis; format: ADME, organism-based; set-up: dose 50 mg/kg, route intraperitoneal; conditions: in vivo; method in brief: as §6
[33] = AUC (infinity) in Plasmodium chabaudi infected Balb/c mouse at 50 mg/kg, ip by LC-MS/MS analysis; format: ADME, organism-based; set-up: dose 50 mg/kg, route intraperitoneal, time infinity; conditions: in vivo; method in brief: as §6
[34] = Apparent oral clearance in Plasmodium chabaudi infected Balb/c mouse at 50 mg/kg, ip by LC-MS/MS analysis; format: ADME, organism-based; conditions: in vivo; method in brief: as §6
[35] = Apparent volume of distribution during terminal phase in Plasmodium chabaudi infected Balb/c mouse at 50 mg/kg, ip by LC-MS/MS analysis; format: ADME, organism-based; conditions: in vivo, read-out: Vz/F; method in brief: as §6
[36] = Mean residence time (last) in Plasmodium chabaudi infected Balb/c mouse at 50 mg/kg, ip by LC-MS/MS analysis; format: ADME, organism-based; conditions: in vivo; method in brief: as §6
[37] = Mean residence time (infinity) in Plasmodium chabaudi infected Balb/c mouse at 50 mg/kg, ip by LC-MS/MS analysis; format: ADME, organism-based; conditions: in vivo; method in brief: as §6
[38] = Stability in human plasma after 120 mins by LC/MS analysis; format: ADME, cell-free; conditions: read-out: Stability; method in brief: as §1
Plasmodium berghei [39] = experiment: Antimalarial activity against Plasmodium berghei infected in Swiss-Webster mouse assessed as mouse survival at 9.5 mg/kg qd for 4 days administered via oral gavage; format: functional, organism-based
Method in brief: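 Female Swiss-Webster mice (n = 5 per arm) were inoculated with 10^6 P. berghei parasites. Oral gavage once daily for 4 days, starting on the day of inoculation; doses were equimolar across compounds. Parasitemia, morbidity and survival were followed daily for 28 days, with euthanasia as the protocol required.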

- EC50 (Plasmodium falciparum): 2.5 nM
- remaining at 4 h [2]: 97%
- remaining at 4 h [3]: 95%
- blood plasma ratio [4]: 1.6
- Tmax [8]: 5 min
- concentration at 24 h [9]: 1400 ng/mL
SMILES: O[C@@H](c1cc(C(F)(F)F)nc2c(C(F)(F)F)cccc12)[C@H]1CCCCN1 (racemic) [(S,R)-MEFLOQUINE]
- Activity (Plasmodium chabaudi [1]): 4.8%
- inhibition (Plasmodium berghei [5]): Active
- Activity (Plasmodium berghei [6]): Active
- Activity (Plasmodium chabaudi [7]): 0.02%
- Activity (Plasmodium chabaudi [10]): 0%

SMILES: C[C@@H]1CC[C@H]2[C@@H](C)C(=O)O[C@@H]3O[C@@]4(C)CC[C@@H]1[C@]32OO4 [ARTEMISININ]
- EC50 (Plasmodium falciparum): 9.3 nM

SMILES: CC(C)(N)CNC(=O)C[C@H]1CC[C@]2(CC1)OOC1(O2)C2CC3CC(C2)CC1C3 (some centres undefined)
- EC50 (Plasmodium falciparum): 2.5 nM
- blood plasma ratio [4]: 1.5

SMILES: O=C(O[C@H]1CCC[C@@]2(C1)OOC1(O2)C2CC3CC(C2)CC1C3)N1CCCC[C@@H]1[C@@H](O)c1cc(C(F)(F)F)nc2c(C(F)(F)F)cccc12 (some centres undefined)
- Activity (Plasmodium chabaudi [11]): 4.5%
- Activity (Plasmodium chabaudi [12]): 4.8%
- EC50 (Plasmodium falciparum): 3 nM
- remaining at 4 h [2]: 94%
- remaining at 4 h [3]: 85%
- blood plasma ratio [4]: 0.7
- Activity (Plasmodium chabaudi [13]): 5.4%
- Activity (Plasmodium chabaudi [14]): 33%
- Activity (Plasmodium chabaudi [15]): 0.7%
- Activity (Plasmodium chabaudi [16]): 0%
- Activity (Plasmodium chabaudi [17]): 0.65%
- Activity (Plasmodium chabaudi [18]): 0%
- Drug metabolism (Brain): 250 ng/mL
- Drug metabolism (Plasma [19]): metabolite_detected
- Drug metabolism (Plasma [20]): metabolite_notdetected
- Tmax [21]: 0.5 h
- half-life [22]: 8.41 h
- Tmax [23]: 1 h
- Cmax [24]: 3620 ng/mL
- AUC(0-inf) [25]: 34100 ng·h/mL
- CL/F [26]: 24.5 mL/min/kg
- Vd/F [27]: 17.8 L/kg
- MRT last [28]: 6.93 h
- MRT inf [29]: 11 h
- half-life [30]: 8.6 h
- Tmax [31]: 2 h
- Cmax [32]: 1570 ng/mL
- AUC(0-inf) [33]: 13600 ng·h/mL
- CL/F [34]: 61.2 mL/min/kg
- Vd/F [35]: 45.5 L/kg
- MRT last [36]: 6.43 h
- MRT inf [37]: 10.6 h

SMILES: CC(C)(N)CNC(=O)O[C@H]1CCC[C@@]2(C1)OOC1(O2)C2CC3CC(C2)CC1C3 (some centres undefined)
- EC50 (Plasmodium falciparum): 2.7 nM
- remaining at 2 h [38]: 97%
- Activity (Plasmodium berghei [39]): Active
